Data reported in ChEMBL document CHEMBL4725336, “Anti-cancer potential of (1,2-dihydronaphtho[2,1-b]furan-2-yl)methanone derivatives” (Bioorg Med Chem Lett, 2020).

How the values were obtained:
MDA-MB-468 = test: Antiproliferative activity against human MDA-MB-468 cells assessed as inhibition of cell proliferation by MTT assay; type: functional; details: read-out: LD50 (the source's name)
Procedure, shortened: (§1)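 MTT proliferation assay; cells exposed to compounds across 0-50 μM; LD50 derived from dose-dependent survival. Triple-negative MDA-MB-468, MDA-MB-231 and 4T1, ER+/PR+ MCF-7, and non-cancerous lung fibroblast WI-38 tested.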

MCF7 = test: Antiproliferative activity against human MCF7 cells assessed as inhibition of cell proliferation by MTT assay; type: functional; details: read-out: LD50 (the source's name); procedure, shortened: as §1
[1] = Cytotoxicity against human WI-38 cells assessed as inhibition of cell proliferation by MTT assay; type: cell-based; details: read-out: LD50 (the source's name); procedure, shortened: as §1
[2] = Selectivity index, ratio of LD50 for human WI-38 cells to LD50 for human MDA-MB-468 cells assessed as inhibition of cell proliferation by MTT assay; type: toxicity; details: WI-38 cells and MDA-MB-468 cells, read-out: Selectivity Index
Procedure, shortened: (§2)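 MTT proliferation assay on cells treated with 0–50 μM. LD50 was derived for each cell line, and the selectivity index was calculated as WI-38 LD50 divided by cancer-cell LD50.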

[3] = Selectivity index, ratio of LD50 for human WI-38 cells to LD50 for human MCF7 cells assessed as inhibition of cell proliferation by MTT assay; type: toxicity; details: WI-38 cells and MCF7 cells, read-out: Selectivity Index; procedure, shortened: as §2
4T1 = test: Antiproliferative activity against mouse 4T1 cells assessed as inhibition of cell proliferation by MTT assay; type: functional; details: read-out: LD50 (the source's name); procedure, shortened: as §1
[4] = Selectivity index, ratio of LD50 for human WI-38 cells to LD50 for mouse 4T1 cells assessed as inhibition of cell proliferation by MTT assay
Procedure, shortened: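 Selectivity index computed as MTT-derived LD50 in non-cancerous WI-38 lung fibroblasts divided by LD50 in the cancer line (cells exposed to 0-50 μM).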

MDA-MB-231 = test: Antiproliferative activity against human MDA-MB-231 cells assessed as inhibition of cell proliferation by MTT assay; type: functional; details: read-out: LD50 (the source's name); procedure, shortened: as §1
[5] = Selectivity index, ratio of LD50 for human WI-38 cells to LD50 for human MDA-MB-231 cells assessed as inhibition of cell proliferation by MTT assay; type: toxicity; details: WI-38 cells and MDA-MB-231 cells, read-out: Selectivity Index

SMILES	CC50 (MDA-MB-468)	CC50 (MCF7)	CC50 [1]	selectivity ratio [2]	selectivity ratio [3]	CC50 (4T1)	Selectivity Index [4]	CC50 (MDA-MB-231)	selectivity ratio [5]
O=C(c1ccccc1)[C@H]1Oc2ccc3ccccc3c2[C@@H]1c1ccc(Cl)cc1	87 µM	91 µM	96 µM	1.1	1.05				
O=C(c1ccccc1)[C@@H]1Cc2c(ccc3cc(Br)ccc23)O1	32 µM	54 µM	73 µM	2.28	1.35				
N#Cc1ccc(C(=O)[C@H]2Oc3ccc4ccccc4c3[C@@H]2c2ccc3ccccc3c2)cc1	54 µM	57 µM	88 µM	1.63	1.54				
CCC[C@H]1c2c(ccc3ccccc23)O[C@@H]1C(=O)c1ccccc1	69 µM	74 µM	79 µM	1.14	1.07				
C[C@H]1c2c(ccc3ccccc23)O[C@@H]1C(=O)c1ccccc1	34 µM	38 µM	64 µM	1.88	1.68				
O=C(c1ccco1)[C@@H]1Cc2c(ccc3ccccc23)O1	34 µM	37 µM	51 µM	1.5	1.38				
N#Cc1ccc([C@H]2c3c(ccc4ccccc34)O[C@@H]2C(=O)c2ccccc2)cc1	53 µM	51 µM	72 µM	1.35	1.41				
O=C(c1ccco1)[C@H]1Oc2ccc3cc(Br)ccc3c2[C@@H]1c1ccccc1	68 µM	72 µM	92 µM	1.35	1.28				
Cc1ccc([C@H]2c3c(ccc4ccccc34)O[C@@H]2C(=O)c2ccccc2)cc1	63 µM	71 µM	72 µM	1.14	1.01				
O=C(c1ccc(Br)cc1)[C@@H]1Cc2c(ccc3ccccc23)O1	18 µM	21 µM	56 µM	3.11	2.66	25 µM	2.24	23 µM	2.43
CC(=O)[C@@H]1Cc2c(ccc3ccccc23)O1	22 µM	26 µM	47 µM	2.13	1.8				
O=C(c1ccccc1)[C@H]1Oc2ccc3ccccc3c2[C@@H]1C1CCCCC1	46 µM	42 µM	74 µM	1.6	1.76				
O=C(c1ccccc1)[C@H]1Oc2ccc3ccccc3c2[C@@H]1c1ccccc1	72 µM	68 µM	89 µM	1.24	1.3				
O=C(c1ccccc1)[C@H]1Oc2ccc3cc(Br)ccc3c2[C@@H]1c1ccccc1	18 µM	19 µM	52 µM	2.89	2.74	24 µM	2.16	22 µM	2.36
O=C(c1ccccc1)[C@H]1Oc2ccc3ccccc3c2[C@@H]1c1ccc(O)cc1	81 µM	77 µM	115 µM	1.42	1.49				
O=C(c1ccccc1)[C@H]1Oc2ccc3ccccc3c2[C@@H]1c1ccc(Br)cc1	63 µM	56 µM	77 µM	1.22	1.37				
COc1ccc([C@H]2c3c(ccc4ccccc34)O[C@@H]2C(=O)c2ccccc2)cc1	118 µM	84 µM	83 µM	0.7	0.98				
COc1cc([C@H]2c3c(ccc4ccccc34)O[C@@H]2C(=O)c2ccccc2)cc(OC)c1OC	88 µM	86 µM	128 µM	1.45	1.49				
O=C(c1ccccc1)[C@H]1Oc2ccc3ccccc3c2[C@@H]1c1ccc2ccccc2c1	23 µM	28 µM	59 µM	2.56	2.1				
COc1cc([C@@H]2c3cc4c(cc3[C@@H](O[C@@H]3O[C@@H]5CO[C@@H](C)O[C@H]5[C@H](O)[C@H]3O)[C@H]3COC(=O)[C@H]23)OCO4)cc(OC)c1O [ETOPOSIDE]	27.9 µM	45.3 µM	29.6 µM	1.06	0.65				
O=C(c1ccc(F)cc1)[C@@H]1Cc2c(ccc3ccccc23)O1	27 µM	29 µM	54 µM	2	1.86				
